Experimental findings from ChEMBL document CHEMBL1145339, “N1-Benzoyl-N2-[1-(1-naphthyl)ethyl]-trans-1,2-diaminocyclohexanes: Development of 4-chlorophenylcarboxamide (calhex 231) as a new calcium sensing receptor ligand demonstrating potent calcilytic activity” (J Med Chem, 2006) are described below.

Activity calls are given as the source filed them. The calls are words filed in the database; no cut-off is given here.

Common to all, as to type: functional, cell-based
Assay [1] has as its target T1, Extracellular calcium-sensing receptor (Rattus norvegicus) (UniProt P48442).
T1 sequence (whole entry): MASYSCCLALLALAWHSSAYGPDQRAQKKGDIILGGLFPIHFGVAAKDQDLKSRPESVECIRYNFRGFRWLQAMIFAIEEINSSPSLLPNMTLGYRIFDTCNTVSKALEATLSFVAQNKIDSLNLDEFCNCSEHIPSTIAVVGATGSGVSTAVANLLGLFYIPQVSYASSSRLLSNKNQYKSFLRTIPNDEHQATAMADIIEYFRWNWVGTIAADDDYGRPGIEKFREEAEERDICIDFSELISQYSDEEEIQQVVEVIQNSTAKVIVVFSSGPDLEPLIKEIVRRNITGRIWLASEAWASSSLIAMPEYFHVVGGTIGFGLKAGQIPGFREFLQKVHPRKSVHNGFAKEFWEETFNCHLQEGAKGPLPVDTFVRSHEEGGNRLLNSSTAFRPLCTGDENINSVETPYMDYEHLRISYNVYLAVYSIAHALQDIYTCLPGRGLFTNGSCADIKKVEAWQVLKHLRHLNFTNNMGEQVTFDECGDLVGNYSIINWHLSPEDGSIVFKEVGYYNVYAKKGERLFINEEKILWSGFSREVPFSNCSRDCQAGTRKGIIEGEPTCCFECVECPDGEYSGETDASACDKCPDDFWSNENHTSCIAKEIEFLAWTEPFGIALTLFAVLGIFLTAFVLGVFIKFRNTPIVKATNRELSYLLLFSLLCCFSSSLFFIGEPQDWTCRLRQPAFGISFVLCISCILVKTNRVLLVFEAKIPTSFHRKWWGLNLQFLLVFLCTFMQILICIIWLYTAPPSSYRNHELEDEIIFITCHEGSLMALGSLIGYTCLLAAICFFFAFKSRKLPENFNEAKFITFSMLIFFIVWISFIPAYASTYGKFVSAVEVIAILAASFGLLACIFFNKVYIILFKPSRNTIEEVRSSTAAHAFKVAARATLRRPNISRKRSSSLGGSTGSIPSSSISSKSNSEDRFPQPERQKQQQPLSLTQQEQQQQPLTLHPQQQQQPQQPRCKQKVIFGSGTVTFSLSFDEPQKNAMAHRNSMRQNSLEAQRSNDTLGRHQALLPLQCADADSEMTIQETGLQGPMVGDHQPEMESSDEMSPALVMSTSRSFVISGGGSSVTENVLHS
In words: Activity at rat CaSR in CHO cells assessed as inhibition of calcium ion-induced [3H]inositol phosphate accumulation at 10 uM. The essentials: (§1)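 CHO cells stably transfected with rat CaSR, grown in basal Ham's F-12 (0.3 mM Ca2+, 0.6 mM Mg2+). Overnight labelling with myo-[3H]inositol (0.5 µCi/mL). Cells washed, then 15 min at 37°C in basal medium with 10 mM LiCl, then 30 min at 37°C with 9 mM Ca2+ plus compound (10 mM ethanol stock diluted in medium). Reaction stopped with HClO4; [3H]IP isolated by ion exchange.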

Assay [2] concerns the target T1, Extracellular calcium-sensing receptor (Rattus norvegicus). In words: Activity at rat CaSR in CHO cells assessed as inhibition of calcium ion-induced [3H]inositol phosphate accumulation at 1 uM. The essentials:
as §1

Assay [3] has as its target T2, Extracellular calcium-sensing receptor (Rattus norvegicus, UniProt P48442).
T2 sequence (P48442 whole entry): T1 sequence (whole entry)
In words: Activity at rat CaSR in CHO cells assessed as inhibition of calcium ion-induced [3H]inositol phosphate accumulation. In short, it runs like this: as §1

What is called inhibition is the relative decrease from the control value, in per cent. By IC50 is commonly meant the concentration that inhibits the measured activity by half. Consider `CC(N[C@@H]1CCCC[C@H]1NC(=O)c1ccc(OC(F)(F)F)cc1)c1cccc2ccccc12` (relative stereo), for which the figures for the inhibition in assay [1] and in assay [2] were 95% and 50%, respectively. In addition, the IC50 in assay [3] turned out to be 900 nM.

In the case of `COc1ccc(S(=O)(=O)N[C@@H]2CCCC[C@H]2NC(C)c2cccc3ccccc23)cc1` (some centres undefined), the values for the inhibition in assay [1] and in assay [2] were 62% and 12%, respectively. Besides, the IC50 in assay [3] came out at 8000 nM.

In the case of `C[C@@H](N[C@@H]1CCCC[C@H]1NC(=O)c1ccc(OC(F)(F)F)cc1)c1cccc2ccccc12`, in assay [1], the inhibition came to 95%. Further, the IC50 in assay [3] amounted to 1700 nM.

Regarding `CC(N[C@@H]1CCCC[C@H]1NC(=O)c1ccccn1)c1cccc2ccccc12` (relative stereo), the inhibition in assay [1] was determined as 76%; in assay [2], 35%.

In the case of `C[C@@H](N[C@H]1CCCC[C@@H]1NC(=O)c1ccc(OC(F)(F)F)cc1)c1cccc2ccccc12`, the inhibition in assay [1] is 100%. Also, the IC50 in assay [3] is 250 nM.

On to `CC(N[C@@H]1CCCC[C@H]1NS(=O)(=O)c1ccc([N+](=O)[O-])cc1)c1cccc2ccccc12` (relative stereo), for which the inhibition in assay [1] came out at 56%.

As for `COc1ccc(OC)c(S(=O)(=O)N[C@@H]2CCCC[C@H]2NC(C)c2cccc3ccccc23)c1` (relative stereo), in assay [1], the inhibition turned out to be 0%.

Turning to `CC(N[C@@H]1CCCC[C@H]1NC(=O)c1ccc(Cl)cc1)c1cccc2ccccc12` (relative stereo), the results for the inhibition in assay [1] and in assay [2] were 106% and 90%, respectively.

On to `C[C@@H](N[C@@H]1CCCC[C@H]1NS(=O)(=O)c1ccc(OC(F)(F)F)cc1)c1cccc2ccccc12`, for which the inhibition in assay [1] came out at 32%.

With `CC(N[C@@H]1CCCC[C@H]1NS(=O)(=O)c1cccc(C(F)(F)F)c1)c1cccc2ccccc12` (relative stereo), in assay [1], the inhibition is 44%.

As to `O=[N+]([O-])c1ccc(S(=O)(=O)N[C@@H]2CCCC[C@H]2NCc2cccc3ccccc23)cc1` (relative stereo), the results for the inhibition in assay [1] and in assay [2] were 6% and 1%, respectively.

For the compound `C[C@H](N[C@H]1CCCC[C@@H]1NC(=O)c1ccc(OC(F)(F)F)cc1)c1cccc2ccccc12`, the inhibition entry in assay [1] is “inactive”.

On to `C[C@H](N[C@@H]1CCCC[C@H]1NS(=O)(=O)c1ccc(OC(F)(F)F)cc1)c1cccc2ccccc12`, for which the inhibition result in assay [1] is “inactive”.

For `CC(N[C@@H]1CCCC[C@H]1NS(=O)(=O)c1ccc(Cl)cc1)c1cccc2ccccc12` (some centres undefined), the inhibition in assay [1] was 73%.

As for `CC(N[C@@H]1CCCC[C@H]1NS(=O)(=O)c1ccc(Cl)c(Cl)c1Cl)c1cccc2ccccc12` (relative stereo), the inhibition in assay [1] was found to be 59%.

In the case of `CC(C)(Cc1ccc2ccccc2c1)NC[C@@H](O)COc1cccc(Cl)c1C#N`, the inhibition in assay [1] came to 87%; in assay [2] it was 77%. For the same compound, the concentration for half-maximal inhibition (IC50) in assay [3] is 460 nM.

For the compound `C[C@@H](N[C@H]1CCCC[C@@H]1NS(=O)(=O)c1ccc(OC(F)(F)F)cc1)c1cccc2ccccc12`, the inhibition in assay [1] turned out to be 90%. Further, the IC50 in assay [3] worked out at 2600 nM.

On to `CC(N[C@H]1CCCC[C@@H]1NS(=O)(=O)c1ccc([N+](=O)[O-])cc1)c1ccc(-c2ccccc2)cc1` (relative stereo), for which, in assay [1], the inhibition was 7%.

For the compound `CC(N[C@@H]1CCCC[C@H]1NS(=O)(=O)c1ccc(C(F)(F)F)cc1)c1cccc2ccccc12` (some centres undefined), the inhibition in assay [1] amounted to 75%.

As for `CC(N[C@@H]1CCCC[C@H]1NC(=O)c1ccccc1Cl)c1cccc2ccccc12` (relative stereo), the inhibition is 68% in assay [1] and 19% in assay [2].

For the compound `CC(N[C@@H]1CCCC[C@H]1NS(=O)(=O)c1cccc(Cl)c1)c1cccc2ccccc12` (relative stereo), in assay [1], the inhibition was found to be 60%.

As for `C[C@H](N[C@H]1CCCC[C@@H]1NS(=O)(=O)c1ccc(OC(F)(F)F)cc1)c1cccc2ccccc12`, the inhibition in assay [1] came out at 20%.

For `CC(N[C@@H]1CCCC[C@H]1NC(=O)c1ccc(Cl)c(Cl)c1)c1cccc2ccccc12` (relative stereo), the figures for the inhibition in assay [1] and in assay [2] were 103% and 82%, respectively.

For the compound `CC(N[C@@H]1CCCC[C@H]1NS(=O)(=O)c1ccc(Cl)c(Cl)c1)c1cccc2ccccc12` (relative stereo), in assay [1], the inhibition is 60%.

Take `CC(N[C@@H]1CCCC[C@H]1NS(=O)(=O)c1ccc(OC(F)(F)F)cc1)c1cccc2ccccc12` (relative stereo): the inhibition in assay [1] amounted to 78%; in assay [2], 8%. The IC50 in assay [3] stood at 5400 nM.

Regarding `CC(N[C@@H]1CCCC[C@H]1NC(=O)c1ccccc1)c1cccc2ccccc12` (relative stereo), the inhibition was 78% in assay [1] and 33% in assay [2].

With `CC(N[C@@H]1CCCC[C@H]1NC(=O)c1cc2ccccc2[nH]1)c1cccc2ccccc12` (relative stereo), the inhibition in assay [2] came to 33%.

With `CC(N[C@@H]1CCCC[C@H]1NC(=O)c1ccccc1C(F)(F)F)c1cccc2ccccc12` (relative stereo), the inhibition in assay [2] worked out at 36%.

On to `C[C@H](N[C@@H]1CCCC[C@H]1NC(=O)c1ccc(OC(F)(F)F)cc1)c1cccc2ccccc12`, for which the inhibition in assay [1] was 22%.

Regarding `CC(N[C@@H]1CCCC[C@H]1NS(=O)(=O)c1ccc([N+](=O)[O-])cc1)c1ccc2ccccc2c1` (relative stereo), the inhibition in assay [1] came to 20%; in assay [2], 1%.

`CC(N[C@@H]1CCCC[C@H]1NC(=O)Oc1ccccc1)c1cccc2ccccc12` (relative stereo): in assay [1], the inhibition was found to be 1%.
